In ChEMBL document CHEMBL4808183, “Betulonic Acid Derivatives Interfering with Human Coronavirus 229E Replication via the nsp15 Endoribonuclease” (J Med Chem, 2021):
Active and inactive are the calls of the source. The rule behind the calls is not given here.

Columns and labels:
[1] = target: Replicase polyprotein 1ab (Human coronavirus 229E) (UniProt P0C6X1); assay: Inhibition of nsp15 in Human coronavirus 229E infected in human embryonic lung fibroblast cells assessed as reduction in viral RNA synthesis at early stage of RNA synthesis at 6.3 uM treated 6 hrs post infection by RT-qPCR based time-of-addition assay; assay type: cell-based
[2] = (§1) Antiviral activity against Human coronavirus 229E infected in human embryonic lung fibroblast cells assessed as reduction in virus-induced cytopathic effect incubated for 5 days by MTS cell viability assay; assay type: functional, cell-based; details: 120 h
Summary of the method: (§2)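 Confluent HEL cell cultures given serial compound dilutions together with HCoV-229E at MOI 100 and held 5 days at 35 °C. Virus-induced CPE was scored by microscopy. MTS reagent was then added and absorbance at 490 nm read 24 h later. EC50 was taken from the MTS or microscopic read-out and CC50 from MTS. SI = CC50/EC50, both by MTS. Mean ± SEM of three independent experiments.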

[3] = Antiviral activity against Human coronavirus 229E infected in human embryonic lung fibroblast cells assessed as reduction in virus-induced cytopathic effect incubated for 5 days by microscopy; assay type: functional, cell-based; details: 120 h; summary of the method: as §2
[4] = Cytotoxicity against mock-infected human embryonic lung fibroblast cells incubated for 5 days by MTS assay; assay type: cell-based; details: time 5 day; summary of the method: as §2
[5] = as §1, with “Selectivity index, ratio of CC50 for cytotoxicity against mock-infected human embryonic lung fibroblast cells incubated for 5 days by MTS assay to EC50 for antiviral” for “Antiviral”; assay type: toxicity, cell-based; details: time 5 day, read-out: Ratio CC50/EC50; summary of the method: as §2
[6] = system: Fibroblast; assay: Inhibition of nsp15 K60R drug-resistant mutant in Human coronavirus 229E infected in human embryonic lung fibroblast cells assessed as reduction in virus yield; assay type: cell-based
Summary of the method: (§3)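 Virus yield assay in confluent HEL cells. Serial compound dilutions were added, and cells were infected at MOI 100 with wild-type, EndoU-deficient (H250A nsp15) or passage-selected (K60R or T66I nsp15) HCoV-229E. After 4 h at 35 °C, the inoculum was removed and compound re-added. Supernatant was lysed at 3 days p.i. and N-gene RNA copies measured by one-step RT-qPCR. Results are fold reduction versus the no-compound control, from three independent experiments.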

[7] = system: Fibroblast; assay: Inhibition of nsp15 T66I drug-resistant mutant in Human coronavirus 229E infected in human embryonic lung fibroblast cells assessed as reduction in virus yield; assay type: cell-based; summary of the method: as §3
[8] = system: SARS-CoV-2; assay: Antiviral activity against SARS-CoV-2 infected in eGFP expressing Vero E6 cells assessed as reduction in virus-induced cytopathic effect cells pretreated for 24 hrs measure after 4 days post infection by MTS cell viability assay; assay type: functional, organism-based; details: Severe acute respiratory syndrome coronavirus 2
[9] = system: Human immunodeficiency virus; assay: Antiviral activity against HIV; assay type: functional, organism-based
[10] = system: Herpes simplex virus unknown type; assay: Antiviral activity against Herpes simplex virus; assay type: functional
[11] = system: Vaccinia virus; assay: Antiviral activity against Vaccinia virus; assay type: functional, organism-based; details: Orthopoxvirus vaccinia
[12] = system: Human adenovirus 2; assay: Antiviral activity against Adenovirus; assay type: functional
[13] = system: Vesicular stomatitis virus; assay: Antiviral activity against Vesicular stomatitis virus; assay type: functional, organism-based
[14] = system: Coxsackievirus B4; assay: Antiviral activity against Coxsackie B4 virus; assay type: functional, organism-based
[15] = system: Respiratory syncytial virus; assay: Antiviral activity against Respiratory syncytial virus; assay type: functional, organism-based
[16] = system: Human respirovirus 3; assay: Antiviral activity against Parainfluenza-3 virus; assay type: functional, organism-based
[17] = system: Reovirus sp.; assay: Antiviral activity against Reovirus-1; assay type: functional, organism-based
[18] = system: Sindbis virus; assay: Antiviral activity against Sindbis virus; assay type: functional, organism-based
[19] = system: Punta Toro virus; assay: Antiviral activity against Punta Toro virus; assay type: functional, organism-based
[20] = system: Yellow fever virus; assay: Antiviral activity against Yellow fever virus; assay type: functional, organism-based
[21] = system: Influenza A virus; assay: Antiviral activity against Influenza virus; assay type: functional

Compound | EC50 [2] [µM] | EC50 [3] [µM] | CC50 at 120 h [4] [µM] | selectivity ratio at 120 h [5] | Activity [9] | Activity [10] | Activity [11] | Activity [12] | Activity [13] | Activity [14] | Activity [15] | Activity [16] | Activity [17] | Activity [18] | Activity [19] | Activity [20] | Activity [21] | also measured
CO/C1=C\C(C)=C\[C@@H](C)[C@@H](O)[C@@H](C)C/C(C)=C/C=C/[C@H](OC)[C@@H]([C@@H](C)[C@@H](O)[C@H](C)[C@@]2(O)C[C@@H](O)[C@H](C)[C@@H](C(C)C)O2)OC1=O |  |  |  |  |  |  |  |  |  |  |  |  |  |  |  |  |  | Activity [1]: Active
N#C[C@@]1(c2ccc3c(N)ncnn23)O[C@H](CO)[C@@H](O)[C@H]1O [GS-441524] | 2.3 | 3.2 | > 100 | > 44 |  |  |  |  |  |  |  |  |  |  |  |  |  | EC99 [6]: > 40 µM; Activity [7]: Active
CC(C)[C@@H]1CC[C@]2(C(=O)O)CC[C@]3(C)[C@H](CC[C@@H]4[C@@]5(C)Cc6nnn([C@@H](C)c7ccccc7)c6C(C)(C)[C@@H]5CC[C@]43C)[C@@H]12 | 13 | 6.1 | > 99 | > 7.6 | inactive | inactive | inactive | inactive | inactive | inactive | inactive | inactive | inactive | inactive | inactive | inactive | inactive | Activity [8]: Active
C=C(C)[C@@H]1CC[C@]2(C(=O)O)CC[C@]3(C)[C@H](CC[C@@H]4[C@@]5(C)Cc6nnn(Cc7ccccc7)c6C(C)(C)[C@@H]5CC[C@]43C)[C@@H]12 | 0.85 | 0.71 | 12 | 14 | inactive | inactive | inactive | inactive | inactive | inactive | inactive | inactive | inactive | inactive | inactive | inactive | inactive | 
C=C(C)[C@@H]1CC[C@]2(C(=O)O)CC[C@]3(C)[C@H](CC[C@@H]4[C@@]5(C)Cc6nnn(Cc7cc(OC)cc(OC)c7)c6C(C)(C)[C@@H]5CC[C@]43C)[C@@H]12 | 2.4 | 1.6 | 17 | 7 | inactive | inactive | inactive | inactive | inactive | inactive | inactive | inactive | inactive | inactive | inactive | inactive | inactive | 
C=C(C)[C@@H]1CC[C@]2(C(=O)O)CC[C@]3(C)[C@H](CC[C@@H]4[C@@]5(C)Cc6nnn(CCc7c[nH]c8ccc(OC)cc78)c6C(C)(C)[C@@H]5CC[C@]43C)[C@@H]12 | 0.88 | 0.3 | 8.9 | 10 | inactive | inactive | inactive | inactive | inactive | inactive | inactive | inactive | inactive | inactive | inactive | inactive | inactive | 
C=C(C)[C@@H]1CC[C@]2(C(=O)O)CC[C@]3(C)[C@H](CC[C@@H]4[C@@]5(C)Cc6nnn(Cc7ccc(C(F)(F)F)cc7)c6C(C)(C)[C@@H]5CC[C@]43C)[C@@H]12 | 4.8 | 3.6 | ≥ 47 | > 10 | inactive | inactive | inactive | inactive | inactive | inactive | inactive | inactive | inactive | inactive | inactive | inactive | inactive | 
C=C(C)[C@@H]1CC[C@]2(C(=O)O)CC[C@]3(C)[C@H](CC[C@@H]4[C@@]5(C)Cc6nnn(CCO)c6C(C)(C)[C@@H]5CC[C@]43C)[C@@H]12 | 3.3 | 2.2 | 4.9 | 1.5 | inactive | inactive | inactive | inactive | inactive | inactive | inactive | inactive | inactive | inactive | inactive | inactive | inactive | 
C=C(C)[C@@H]1CC[C@]2(C(=O)O)CC[C@]3(C)[C@H](CC[C@@H]4[C@@]5(C)Cc6nnn(Cc7ccncc7)c6C(C)(C)[C@@H]5CC[C@]43C)[C@@H]12 | 2.5 | 2.4 | 17 | 7 | inactive | inactive | inactive | inactive | inactive | inactive | inactive | inactive | inactive | inactive | inactive | inactive | inactive | 
C=C(C)[C@@H]1CC[C@]2(C(=O)O)CC[C@]3(C)[C@H](CC[C@@H]4[C@@]5(C)Cc6nnn([C@H](C)c7ccccc7)c6C(C)(C)[C@@H]5CC[C@]43C)[C@@H]12 | 1.1 | 0.67 | > 100 | > 91 | inactive | inactive | inactive | inactive | inactive | inactive | inactive | inactive | inactive | inactive | inactive | inactive | inactive | 
